In ChEMBL document CHEMBL1914430, “Synthesis of some new 1,3,5-trisubstituted pyrazolines bearing benzene sulfonamide as anticancer and anti-inflammatory agents” (Bioorg Med Chem Lett, 2011):

Key:
Assay type in all cases: functional
PC-3 = assay: Anticancer activity against human PC3 cells after 48 hrs; settings: PC-3, 48 h
Procedure, shortened: (§1)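 NCI 60-line panel protocol with a 48 h incubation. Per line: GI50 = concentration giving 50% decrease in net cell growth; TGI = total growth inhibition; LC50 = net 50% loss of initial cells. When the level was not reached or was exceeded, the value is given as greater or less than the highest or lowest concentration tested.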

786-0 = assay: Anticancer activity against human 786-0 cells after 48 hrs; settings: 786-0, 48 h
Procedure, shortened: (§2)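 NCI Drug Evaluation Branch 60-cell-line screen across leukemia, melanoma, lung, colon, CNS, ovarian, renal, prostate and breast panels. The incubation period is 48 h. Parameters are derived from dose–response data: GI50 is the concentration giving 50% decrease in net growth, TGI is total growth inhibition, and LC50 is net 50% loss of initial cells. Values beyond the tested range are reported as greater or less than the maximum or minimum concentration.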

MDA-MB-231 = assay: Anticancer activity against human MDA-MB-231 cells after 48 hrs; settings: MDA-MB-231, 48 h; procedure, shortened: as §2
U-251 = assay: Anticancer activity against human U251 cells after 48 hrs; settings: U-251, 48 h
Procedure, shortened: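 NCI ~60 human tumour cell line panel with a 48 h incubation. GI50 is the concentration giving a 50% fall in net growth, TGI gives total growth inhibition, and LC50 gives a net 50% loss of initial cells. An effect not reached or exceeded is reported as greater or less than the highest or lowest concentration tested.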

HOP-92 = assay: Anticancer activity against human HOP92 cells after 48 hrs; settings: HOP-92, 48 h; procedure, shortened: as §2
SF-268 = assay: Anticancer activity against human SF268 cells after 48 hrs; settings: SF-268, 48 h; procedure, shortened: as §1
NCI-H460 = assay: Anticancer activity against human NCI-H460 cells after 48 hrs; settings: NCI-H460, 48 h; procedure, shortened: as §1
NCI-H226 = assay: Anticancer activity against human NCI-H226 cells after 48 hrs; settings: NCI-H226, 48 h; procedure, shortened: as §1
OVCAR-8 = assay: Anticancer activity against human OVCAR8 cells after 48 hrs; settings: OVCAR-8, 48 h; procedure, shortened: as §1
MOLT-4 = assay: Anticancer activity against human MOLT4 cells after 48 hrs; settings: MOLT-4, 48 h; procedure, shortened: as §1
OVCAR-5 = assay: Anticancer activity against human OVCAR5 cells after 48 hrs; settings: OVCAR-5, 48 h; procedure, shortened: as §1
SNB-75 = assay: Anticancer activity against human SNB75 cells after 48 hrs; settings: SNB-75, 48 h; procedure, shortened: as §1
CCRF-CEM = assay: Anticancer activity against human CCRF-CEM cells after 48 hrs; procedure, shortened: as §2
HT-29 = assay: Anticancer activity against human HT-29 cells after 48 hrs; settings: HT-29, 48 h; procedure, shortened: as §2
SK-MEL-5 = assay: Anticancer activity against human SK-MEL-5 cells after 48 hrs; settings: SK-MEL-5, 48 h; procedure, shortened: as §1
SW-620 = assay: Anticancer activity against human SW620 cells after 48 hrs; settings: SW-620, 48 h; procedure, shortened: as §1
MDA-MB-435 = assay: Anticancer activity against human MDA-MB-435 cells after 48 hrs; settings: MDA-MB-435, 48 h; procedure, shortened: as §2
DU-145 = assay: Anticancer activity against human DU145 cells after 48 hrs; settings: DU-145, 48 h; procedure, shortened: as §2
OVCAR-4 = assay: Anticancer activity against human OVCAR4 cells after 48 hrs; settings: OVCAR-4, 48 h; procedure, shortened: as §1
NCI/ADR-RES = assay: Anticancer activity against human NCI/ADR-RES cells after 48 hrs; procedure, shortened: as §1
ACHN = assay: Anticancer activity against human ACHN cells after 48 hrs; procedure, shortened: as §2
[1] = Anticancer activity against human Hs 578T cells after 48 hrs; procedure, shortened: as §2
LOX IMVI = assay: Anticancer activity against human LOXIMVI cells after 48 hrs; procedure, shortened: as §2
SR = assay: Anticancer activity against human SR cells after 48 hrs; procedure, shortened: as §1
MDA-MB-468 = assay: Anticancer activity against human MDA-MB-468 cells after 48 hrs; settings: MDA-MB-468, 48 h; procedure, shortened: as §2
HL-60(TB) = assay: Anticancer activity against human HL-60(TB) cells after 48 hrs; settings: HL-60, 48 h
Procedure, shortened: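 NCI 60-cell-line panel protocol: cells exposed to compound for 48 h. Initial one-dose screen at 10⁻⁵ M. GI50 = concentration giving 50% decrease in net cell growth. TGI = concentration giving total growth inhibition. LC50 = concentration giving net 50% loss of initial cells at the end of incubation. A value not reached or exceeded is reported as greater or less than the highest or lowest concentration tested.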

HCC 2998 = assay: Anticancer activity against human HCC2998 cells after 48 hrs; settings: HCC 2998, 48 h; procedure, shortened: as §2
RPMI-8226 = assay: Anticancer activity against human RPMI8226 cells after 48 hrs; settings: RPMI-8226, 48 h; procedure, shortened: as §1
IGROV-1 = assay: Anticancer activity against human IGROV1 cells after 48 hrs; settings: IGROV-1, 48 h; procedure, shortened: as §2
[2] = read-out: LC50 (the source's name)

Cc1cc(O)c(C2=NN(c3ccc(S(N)(=O)=O)cc3)C(c3ccccc3O)C2)cc1Cl (configuration not stated)
GI50 (PC-3): 1.33 µM | TGI (PC-3): 3.52 µM | CC50 (PC-3; [2]): 9.33 µM | GI50 (786-0): 2.23 µM | TGI (786-0): 4.21 µM | CC50 (786-0; [2]): 7.94 µM | GI50 (MDA-MB-231): 2.3 µM | TGI (MDA-MB-231): 6.69 µM | CC50 (MDA-MB-231; [2]): 29.5 µM | GI50 (U-251): 2.78 µM | TGI (U-251): 7.76 µM | CC50 (U-251; [2]): 26.9 µM | GI50 (HOP-92): 1.46 µM | TGI (HOP-92): 6.51 µM | CC50 (HOP-92; [2]): 37.8 µM | GI50 (SF-268): 2.64 µM | LC50 (concentration killing 50% of initial cells) (SF-268): 51.9 µM | TGI (SF-268): 8.06 µM | GI50 (NCI-H460): 2.06 µM | LC50 (50% lethal concentration) (NCI-H460): 9.4 µM | TGI (NCI-H460): 4.48 µM | GI50 (NCI-H226): 2.21 µM | TGI (NCI-H226): 7.55 µM | CC50 (NCI-H226; [2]): 86.5 µM | GI50 (OVCAR-8): 3.89 µM | TGI (OVCAR-8): 16.5 µM | CC50 (OVCAR-8; [2]): 91.8 µM | GI50 (MOLT-4): 4.74 µM | LC50 (MOLT-4): > 100 µM | TGI (MOLT-4): 34.4 µM | GI50 (OVCAR-5): 1.73 µM | LC50 (OVCAR-5): 8.12 µM | TGI (OVCAR-5): 3.75 µM | GI50 (SNB-75): 1.79 µM | TGI (SNB-75): 13.6 µM | CC50 (SNB-75; [2]): 37.1 µM | GI50 (CCRF-CEM): 4.17 µM | LC50 (concentration causing net 50% loss of initial cells) (CCRF-CEM): > 100 µM | TGI (CCRF-CEM): > 100 µM | GI50 (HT-29): 2.37 µM | TGI (HT-29): 5.1 µM | CC50 (HT-29; [2]): 12.9 µM | GI50 (SK-MEL-5): 5.69 µM | LC50 (SK-MEL-5): 42.7 µM | TGI (SK-MEL-5): 18.2 µM | GI50 (SW-620): 1.76 µM | TGI (SW-620): 3.59 µM | CC50 (SW-620; [2]): 7.35 µM | GI50 (MDA-MB-435): 2.04 µM | TGI (MDA-MB-435): 4.49 µM | CC50 (MDA-MB-435; [2]): 9.88 µM | GI50 (DU-145): 2.41 µM | LC50 (concentration causing net 50% loss of initial cells) (DU-145): 10.6 µM | TGI (DU-145): 4.95 µM | GI50 (OVCAR-4): 3.9 µM | LC50 (OVCAR-4): 51.8 µM | TGI (OVCAR-4): 16 µM | GI50 (NCI/ADR-RES): 3.61 µM | TGI (NCI/ADR-RES): 14.1 µM | CC50 (NCI/ADR-RES; [2]): 54.1 µM | GI50 (ACHN): 3.13 µM | TGI (ACHN): 11.2 µM | CC50 (ACHN; [2]): 33.4 µM | GI50 [1]: 4.64 µM | TGI [1]: 22.5 µM | CC50 [1, 2]: > 100 µM | GI50 (LOX IMVI): 1.73 µM | TGI (LOX IMVI): 3.19 µM | CC50 (LOX IMVI; [2]): 5.87 µM | GI50 (SR): 2.22 µM | LC50 (concentration killing 50% of initial cells) (SR): > 100 µM | TGI (SR): 26.7 µM | GI50 (MDA-MB-468): 2.58 µM | TGI (MDA-MB-468): 7.92 µM | CC50 (MDA-MB-468; [2]): 37.6 µM | GI50 (HL-60(TB)): 2.99 µM | LC50 (HL-60(TB)): > 100 µM | TGI (HL-60(TB)): 7.32 µM | GI50 (HCC 2998): 2.13 µM | LC50 (net 50% loss of initial cells) (HCC 2998): 8.74 µM | TGI (HCC 2998): 4.31 µM | GI50 (RPMI-8226): 2.39 µM | LC50 (concentration for net 50% loss of initial cells) (RPMI-8226): > 100 µM | TGI (RPMI-8226): 15 µM | GI50 (IGROV-1): 1.63 µM | LC50 (net 50% loss of initial cells) (IGROV-1): 37.4 µM | TGI (IGROV-1): 11.2 µM
